Experimental data from ChEMBL document CHEMBL1143670, “An adamantyl-substituted retinoid-derived molecule that inhibits cancer cell growth and angiogenesis by inducing apoptosis and binds to small heterodimer partner nuclear receptor: effects of modifying its carboxylate group on apoptosis, proliferation, and protein-tyrosine phosphatase activity” (J Med Chem, 2007).
Active and inactive are the calls of the source. The calls are words filed in the database; no cut-off is given here.

What was measured:
Mus musculus = assay: Inhibition of TPA-induced ornithine decarboxylase in mouse dorsal epidermis applied topically after 1 hr; type: functional
[1] = Antiproliferative activity against HMVE cells; type: functional, cell-based; details: Homo sapiens
[2] = (§1) Induction of apoptosis in tran-RA-resistant HL60R cells at 1 uM after 24 hrs; type: functional, Homo sapiens
MDA-MB-231 [3] = assay: Induction of apoptosis in retinoid-resistant MDA-MB-231 cells at 1 uM after 96 hrs; type: functional, Homo sapiens
Summary of the method: (§2)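 Apoptotic cells scored by acridine orange staining. KG-1, HL-60R or MDA-MB-231 cells seeded in medium with 5% FBS, incubated overnight, then exposed to compound in Me2SO (0.1% final) for the stated time.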

[4] = molecular target: T1, Nuclear receptor subfamily 0 group B member 2 (Homo sapiens) (UniProt Q15466); assay: Displacement of [5,5'-3H2]AHPN from recombinant human GST-SHP partner nuclear orphan receptor at 50 uM
T1 sequence (whole entry): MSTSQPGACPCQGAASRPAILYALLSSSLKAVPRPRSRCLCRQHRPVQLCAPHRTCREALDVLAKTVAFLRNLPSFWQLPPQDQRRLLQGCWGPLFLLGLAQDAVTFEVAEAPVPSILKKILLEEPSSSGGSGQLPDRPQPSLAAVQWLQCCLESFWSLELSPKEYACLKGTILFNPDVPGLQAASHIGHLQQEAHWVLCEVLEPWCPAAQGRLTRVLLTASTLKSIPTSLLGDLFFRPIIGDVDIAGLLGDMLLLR
Summary of the method: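 GST–human SHP fusion (150–500 ng) on glutathione-Sepharose beads preincubated on ice 45 min with unlabeled compound (50 µM final) in 0.4 mL binding buffer. [5,5′-3H2]AHPN (5 nM final) then added for 2 h at 4 °C. Beads washed, counted by scintillation directly or after elution with 50 mM NaHCO3/1% SDS.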

Trachea = assay: Reversal of keratinization in vitamin A-deficient hamster trachea after 10 days by TOC assay; type: functional, tissue-based; details: Cricetinae, 240 h
[5] = Inhibition of HMVE cell proliferation at 0.5 uM relative to control; type: functional; details: Homo sapiens
[6] = molecular target: Receptor-type tyrosine-protein phosphatase C, CD45 (Homo sapiens) (UniProt P08575); assay: Inhibition of CD45 PTP at 10 uM relative to control by fluorescence spectrometry
Chain of Receptor-type tyrosine-protein phosphatase C, CD45 (Homo sapiens) (P08575 whole entry, looked up): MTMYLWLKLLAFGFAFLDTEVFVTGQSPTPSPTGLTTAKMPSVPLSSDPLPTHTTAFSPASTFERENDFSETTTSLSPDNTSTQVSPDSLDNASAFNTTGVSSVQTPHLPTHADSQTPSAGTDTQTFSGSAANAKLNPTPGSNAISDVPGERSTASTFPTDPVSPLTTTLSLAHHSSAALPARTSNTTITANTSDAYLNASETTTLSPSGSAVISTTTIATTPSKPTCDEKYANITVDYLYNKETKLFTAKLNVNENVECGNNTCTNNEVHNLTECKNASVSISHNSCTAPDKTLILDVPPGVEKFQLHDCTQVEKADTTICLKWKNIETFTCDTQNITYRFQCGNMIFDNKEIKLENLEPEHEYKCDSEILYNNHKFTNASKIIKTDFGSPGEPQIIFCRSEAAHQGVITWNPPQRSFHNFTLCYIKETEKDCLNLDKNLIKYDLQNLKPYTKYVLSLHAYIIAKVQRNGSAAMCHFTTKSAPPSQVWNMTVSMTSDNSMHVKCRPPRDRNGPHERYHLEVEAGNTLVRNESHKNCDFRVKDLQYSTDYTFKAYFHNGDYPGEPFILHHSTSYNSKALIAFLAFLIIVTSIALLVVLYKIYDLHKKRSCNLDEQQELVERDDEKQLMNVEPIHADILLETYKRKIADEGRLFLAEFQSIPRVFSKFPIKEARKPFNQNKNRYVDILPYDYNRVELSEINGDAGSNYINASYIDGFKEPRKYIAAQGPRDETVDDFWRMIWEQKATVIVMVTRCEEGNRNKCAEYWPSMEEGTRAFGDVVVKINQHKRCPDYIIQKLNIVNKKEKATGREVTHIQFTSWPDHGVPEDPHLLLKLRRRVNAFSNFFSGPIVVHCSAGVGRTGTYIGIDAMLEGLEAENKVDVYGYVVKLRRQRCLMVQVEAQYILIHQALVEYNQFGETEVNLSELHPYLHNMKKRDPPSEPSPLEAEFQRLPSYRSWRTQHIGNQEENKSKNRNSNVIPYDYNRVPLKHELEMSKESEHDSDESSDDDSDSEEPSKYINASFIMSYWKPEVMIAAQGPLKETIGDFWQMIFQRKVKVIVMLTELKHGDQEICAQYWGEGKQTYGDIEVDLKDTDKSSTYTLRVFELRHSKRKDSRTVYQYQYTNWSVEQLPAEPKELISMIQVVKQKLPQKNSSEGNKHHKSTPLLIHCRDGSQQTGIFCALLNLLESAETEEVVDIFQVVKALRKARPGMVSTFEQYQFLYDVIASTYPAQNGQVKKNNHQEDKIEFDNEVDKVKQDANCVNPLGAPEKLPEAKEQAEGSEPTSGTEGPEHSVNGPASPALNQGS

KG-1 [7] = assay: Induction of apoptosis in retinoid-resistant KG1 cells at 1 uM after 48 hrs; type: functional, Homo sapiens; summary of the method: as §2
KG-1 [8] = assay: Growth inhibition of retinoid-resistant KG1 cells at 5 uM after 48 hrs; type: functional; details: Homo sapiens, KG-1, 48 h
Summary of the method: (§3)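 KG-1 cells grown in RPMI-1640 with 5% heat-inactivated FBS and gentamycin, seeded in 3 mL medium plus 5% FBS, incubated overnight. Compound then added in Me2SO (0.1% final), cells incubated for the stated time, harvested and counted by hemocytometer.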

MDA-MB-231 [9] = assay: Growth inhibition of retinoid-resistant MDA-MB-231 cells after 72 hrs; type: functional, cell-based; details: Homo sapiens, MDA-MB-231, 72 h
Summary of the method: (§4)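 Cells seeded at 2 × 10^3 per well for H292 and DU-145 (RPMI-1640, 10% FBS) or 4 × 10^3 for MDA-MB-231 (DMEM, 10% FBS), 37 °C, 6% CO2. After 24 h attachment, treated 72 h with compound in Me2SO (0.1% final); media and compound renewed at 48 h. Viable cells by MTS reduction; triplicates per concentration.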

MDA-MB-231 [10] = assay: Growth inhibition of retinoid-resistant MDA-MB-231 cells at 1 uM relative to control; type: functional; details: Homo sapiens; summary of the method: as §4
[11] = Growth inhibition of retinoid-resistant H292 cells after 72 hrs; type: functional, cell-based; details: Homo sapiens, NCI-H292, 72 h; summary of the method: as §4
[12] = Growth inhibition of retinoid-resistant H292 cells at 1 uM relative to control; type: functional; details: Homo sapiens, NCI-H292; summary of the method: as §4
DU-145 [13] = assay: Growth inhibition of retinoid-resistant DU145 cells after 72 hrs; type: functional, cell-based; details: Homo sapiens, DU-145, 72 h; summary of the method: as §4
DU-145 [14] = assay: Growth inhibition of retinoid-resistant DU145 cells at 1 uM relative to control; type: functional; details: Homo sapiens; summary of the method: as §4
KG-1 [15] = assay: Inhibition of cell proliferation in retinoid-resistant KG1 cells after 48 hrs; type: functional, cell-based; details: Homo sapiens, KG-1, 48 h; summary of the method: as §3
KG-1 [16] = assay: Inhibition of cell proliferation in retinoid-resistant KG1 cells at 1 uM after 48 hrs relative to control; type: functional; details: Homo sapiens, KG-1, 48 h; summary of the method: as §3
KG-1 [17] = assay: Inhibition of cell proliferation of KG1 cells; type: functional, cell-based; details: Homo sapiens; summary of the method: as §3
KG-1 [18] = assay: Induction of apoptosis in retinoid-resistant KG1 cells at 5 uM after 48 hrs; type: functional, Homo sapiens; summary of the method: as §2
F9 = assay: Induction of terminal differentiation in mouse F9 cells assessed by measuring secreted plasminogen activator activity after 3 days; type: functional, cell-based; details: F9, 72 h, read-out: IC50 (the source's name)
[19] = molecular target: T2, Tyrosine-protein phosphatase non-receptor type 11 (Homo sapiens, UniProt Q06124); assay: Inhibition of SHP2 PTP by fluorescence spectroscopy
T2 sequence (Q06124 whole entry): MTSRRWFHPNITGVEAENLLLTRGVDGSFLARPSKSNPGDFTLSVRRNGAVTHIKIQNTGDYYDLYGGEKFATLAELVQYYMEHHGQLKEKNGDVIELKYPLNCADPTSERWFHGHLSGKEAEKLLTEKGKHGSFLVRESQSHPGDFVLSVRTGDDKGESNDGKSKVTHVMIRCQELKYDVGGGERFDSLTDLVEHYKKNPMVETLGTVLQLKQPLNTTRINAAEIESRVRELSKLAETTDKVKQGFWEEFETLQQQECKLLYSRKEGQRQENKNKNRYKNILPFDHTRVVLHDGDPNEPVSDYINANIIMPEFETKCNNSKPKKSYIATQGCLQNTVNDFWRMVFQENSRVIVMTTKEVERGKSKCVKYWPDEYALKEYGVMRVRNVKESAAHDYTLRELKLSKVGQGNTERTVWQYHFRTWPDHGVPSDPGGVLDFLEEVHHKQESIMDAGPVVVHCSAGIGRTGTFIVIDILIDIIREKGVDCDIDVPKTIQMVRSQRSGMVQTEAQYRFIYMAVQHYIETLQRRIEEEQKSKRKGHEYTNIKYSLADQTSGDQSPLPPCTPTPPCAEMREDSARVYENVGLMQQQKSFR

HL60R = assay: as §1; type: functional; details: Homo sapiens

Row | Structure (SMILES) | IC50 [1] | inhibition at 0.5 µM [5] | Activity (KG-1 [7]) | inhibition at 5 µM (KG-1 [8]) | IC50 (MDA-MB-231 [9]) | inhibition at 1 µM (MDA-MB-231 [10]) | IC50 [11] | inhibition at 1 µM [12] | IC50 (DU-145 [13]) | inhibition at 1 µM (DU-145 [14]) | IC50 (KG-1 [15]) | inhibition at 1 µM (KG-1 [16]) | Activity (KG-1 [18]) | also measured
1 | O=C(O)c1ccc2cc(-c3ccc(O)c(C45CC6CC(CC(C6)C4)C5)c3)ccc2c1 [O-DEMETHYLATED ADAPALENE] | 0.3 µM | – | – | – | – | – | – | – | – | – | – | – | – | ID50 (Mus musculus): 66 nmol; Activity [2]: 98%; Activity (MDA-MB-231 [3]): 46%; Activity [4]: 53%
2 | CC1=C(/C=C/C(C)=C/C=C/C(C)=C/C(=O)O)C(C)(C)CCC1 [TRETINOIN] | > 0.5 µM | 10% | – | – | – | – | – | – | – | – | – | – | – | IC50 (Trachea): 0.01 nM; ID50 (Mus musculus): 0.19 nmol
3 | CC1(C)CCC(C)(C)c2cc(/C(=N\O)c3ccc4cc(C(=O)O)ccc4c3)ccc21 | – | 30% | – | – | – | – | – | – | – | – | – | – | – | –
4 | O=C(O)/C=C/c1ccc(-c2ccc(O)c(C34CC5CC(CC(C5)C3)C4)c2)cc1 [ADAROTENE] | 0.1 µM | 90% | – | – | – | – | – | – | – | – | – | – | – | inhibition [6]: 84%
5 | OB(O)/C=C/c1ccc(-c2ccc(O)c(C34CC5CC(CC(C5)C3)C4)c2)c(Cl)c1 | – | – | 4% | 0% | 19 µM | 3% | 7.2 µM | 0% | 7 µM | 2% | > 5 µM | 0% | 4% | IC50 (KG-1 [17]): > 5 µM; Activity [4]: 0%
6 | O=CC(=O)/C=C/c1ccc(-c2ccc(O)c(C34CC5CC(CC(C5)C3)C4)c2)c(Cl)c1 | – | – | 5% | 38% | 14 µM | 0% | 7 µM | 7% | 7.8 µM | 0% | 10 µM | 11% | 6% | –
7 | Oc1ccc2cc(-c3ccc(O)c(C45CC6CC(CC(C6)C4)C5)c3)ccc2c1 | > 0.5 µM | 15% | – | – | – | – | – | – | – | – | – | – | – | –
8 | Oc1ccc(-c2ccc(/C=C/c3nnn[nH]3)cc2Cl)cc1C12CC3CC(CC(C3)C1)C2 | – | – | 10% | 31% | 21 µM | 0% | 16 µM | 3% | 14 µM | 0% | 13 µM | 0% | 12% | –
9 | CC(=O)NCCCOc1cc(/C=C/C(=O)O)ccc1-c1ccc(O)c(C23CC4CC(CC(C4)C2)C3)c1 | – | – | – | – | – | – | – | – | – | – | – | – | – | Activity [4]: 72%
10 | CC1(C)CCC(C)(C)c2cc(-c3ccc4cc(C(=O)O)ccc4c3)ccc21 | – | – | – | – | – | – | – | – | – | – | – | – | – | IC50 (Trachea): 0.007 nM; EC50 (F9): 0.001 µM; ID50 (Mus musculus): 2 nmol
11 | O=C(O)c1ccc2c(Cl)c(-c3ccc(O)c(C45CC6CC(CC(C6)C4)C5)c3)ccc2c1 | 0.5 µM | 45% | – | – | – | – | – | – | – | – | – | – | – | –
12 | CC1(C)CCC(C)(C)c2cc(-c3ccc(/C=C/C(=O)O)cc3)ccc21 | – | – | – | – | – | – | – | – | – | – | – | – | – | IC50 (Trachea): 0.32 nM; EC50 (F9): 0.0003 µM; ID50 (Mus musculus): 7.5 nmol
13 | CCOP(=O)(O)/C=C/c1ccc(-c2ccc(O)c(C34CC5CC(CC(C5)C3)C4)c2)c(Cl)c1 | – | – | 0% | 0% | > 5 µM | 3% | > 5 µM | 2% | > 5 µM | 3% | > 5 µM | 0% | 0% | –
14 | Cc1c(-c2ccc3c(c2)C(C)(C)CCC3(C)C)ccc2cc(C(=O)O)ccc12 | – | – | – | – | – | – | – | – | – | – | – | – | – | IC50 (Trachea): 0.08 nM; EC50 (F9): 0.003 µM; ID50 (Mus musculus): 66 nmol
15 | Oc1ccc(-c2ccc(-c3nnn[nH]3)cc2Cl)cc1C12CC3CC(CC(C3)C1)C2 | – | – | 2% | 21% | 71 µM | 0% | 14 µM | 3% | 52 µM | 0% | > 5 µM | 13% | 2% | IC50 [19]: 1.3 µM; inhibition [6]: 46%
16 | O=C1NC(=O)/C(=C/C=C/c2ccc(-c3ccc(O)c(C45CC6CC(CC(C6)C4)C5)c3)c(Cl)c2)S1 | – | – | 2% | 2% | 24 µM | 0% | 23 µM | 2% | 15 µM | 0% | – | 0% | 2% | Activity [4]: 69%
17 | N#CC(C#N)=Cc1ccc(-c2ccc(O)c(C34CC5CC(CC(C5)C3)C4)c2)c(Cl)c1 | – | – | 0% | 0% | > 10 µM | 0% | > 10 µM | 0% | > 10 µM | 4% | > 5 µM | 0% | 3% | IC50 (KG-1 [17]): > 5 µM
18 | Cc1c(-c2ccc(O)c(C34CC5CC(CC(C5)C3)C4)c2)ccc2cc(C(=O)O)ccc12 | – | – | – | – | – | – | – | – | – | – | – | – | 73% | Activity at 1 µM (KG-1 [7]; Homo sapiens, KG-1, 48 h): 51%
19 | O=C(/C=C/c1ccc(-c2ccc(O)c(C34CC5CC(CC(C5)C3)C4)c2)c(Cl)c1)NO | – | – | – | 0% | 6.3 µM | 4% | 9 µM | 6% | 3.5 µM | 7% | > 5 µM | 0% | 4% | IC50 (KG-1 [17]): > 5 µM; Activity [4]: 7%
20 | O=C(O)c1ccc2ccc(-c3ccc(O)c(C45CC6CC(CC(C6)C4)C5)c3)cc2c1 | > 0.5 µM | 15% | – | – | – | – | – | – | – | – | – | – | – | Activity (HL60R): inactive
